Reference: PMC5962930 (ACS Chemical Biology, 2018)

How the values were obtained:
Aplysia feeding network = test: Feeding network; type: cell-based; conditions: intact buccal and cerebral ganglia; peptide perfusion vs control
Summary of the method: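 Intact buccal plus cerebral ganglia were recorded intra- and extracellularly during peptide perfusion. A peptide scored active when perfusion gave statistically higher circuit activity than control without peptide. Means were compared by repeated-measures one-way ANOVA, assuming sphericity, with Bonferroni post test.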

apALNR = target: T1, apALNR (Aplysia californica, UniProt A0ABM0K1K5); type: cell-based
T1 sequence (A0ABM0K1K5 1-578): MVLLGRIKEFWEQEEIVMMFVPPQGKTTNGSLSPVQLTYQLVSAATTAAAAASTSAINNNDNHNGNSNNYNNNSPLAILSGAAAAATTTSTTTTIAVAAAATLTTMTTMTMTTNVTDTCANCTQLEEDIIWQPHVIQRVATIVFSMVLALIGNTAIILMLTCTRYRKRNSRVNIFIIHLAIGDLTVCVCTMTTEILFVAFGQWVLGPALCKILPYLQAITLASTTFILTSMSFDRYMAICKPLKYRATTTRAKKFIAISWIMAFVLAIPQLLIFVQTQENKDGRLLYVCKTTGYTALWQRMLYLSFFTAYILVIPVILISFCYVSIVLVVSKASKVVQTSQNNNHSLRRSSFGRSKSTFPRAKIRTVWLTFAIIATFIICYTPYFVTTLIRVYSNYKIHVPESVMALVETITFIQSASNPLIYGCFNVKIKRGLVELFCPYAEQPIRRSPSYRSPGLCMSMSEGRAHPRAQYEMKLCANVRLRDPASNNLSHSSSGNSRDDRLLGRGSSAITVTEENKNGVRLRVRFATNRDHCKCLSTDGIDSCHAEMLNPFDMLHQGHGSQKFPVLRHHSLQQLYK

H-SYADSKDEESNAALSDFAED-OH
feeding network (electrophys.) (Aplysia feeding network): not active
EC50 (apALNR): > 50 µM
